According to paper PMC7564327 (Acta Pharmaceutica Sinica. B, 2020):

Columns and labels:
[1] = biological target: T1, hOATP2B1 (Homo sapiens, UniProt O94956); assay: Cellular uptake in HEK293-hOATP2B1 vs Mock cells; type: in vitro ADME; conditions: 100 μmol/L, substrate if >2-fold of wild type
T1 sequence (O94956 1-709): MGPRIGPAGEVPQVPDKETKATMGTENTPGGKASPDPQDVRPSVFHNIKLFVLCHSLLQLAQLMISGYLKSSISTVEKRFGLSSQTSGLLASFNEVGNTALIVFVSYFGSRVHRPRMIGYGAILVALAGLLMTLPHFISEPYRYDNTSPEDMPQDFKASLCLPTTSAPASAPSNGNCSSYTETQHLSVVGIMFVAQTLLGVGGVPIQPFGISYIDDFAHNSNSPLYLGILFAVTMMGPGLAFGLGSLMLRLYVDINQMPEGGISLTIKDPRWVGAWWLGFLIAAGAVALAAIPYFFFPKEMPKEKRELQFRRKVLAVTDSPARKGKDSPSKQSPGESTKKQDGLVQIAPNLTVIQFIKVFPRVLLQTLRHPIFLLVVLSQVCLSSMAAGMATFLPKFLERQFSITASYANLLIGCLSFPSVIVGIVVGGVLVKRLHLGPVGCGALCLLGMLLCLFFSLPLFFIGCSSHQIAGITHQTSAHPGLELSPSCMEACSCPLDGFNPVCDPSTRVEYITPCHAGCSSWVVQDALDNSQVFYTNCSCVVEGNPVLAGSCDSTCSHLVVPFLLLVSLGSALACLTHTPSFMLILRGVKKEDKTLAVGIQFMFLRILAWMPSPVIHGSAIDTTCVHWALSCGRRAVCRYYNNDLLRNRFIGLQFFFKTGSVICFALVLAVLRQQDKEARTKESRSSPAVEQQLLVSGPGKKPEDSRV

[2] = biological target: T1, hOATP2B1; assay: Inhibition of 3H-ES uptake in HEK293-hOATP2B1 cells; type: in vitro ADME; conditions: 100 μmol/L IPT, ISP; substrate 3H-ES
Procedure, shortened: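 Test compounds were made as DMSO stocks (20 mmol/L, or 10 mg/mL for extract) and diluted in PBS to a final DMSO below 0.5%. Cells were exposed at 37 °C to probe plus or minus test compound. The probe was 5 μmol/L ¹⁴C-PAH for 5 min (hOAT1) or 50 nmol/L ³H-estrone sulfate for 2 min (hOAT3, hOATP2B1). Screens used 100 μmol/L (extract 100 mg/L); IC50 came from varied concentrations. Cells were then given three cold DPBS washes, lysed in 0.1 mol/L NaOH and read by scintillation counting. Data are mean ± SD, n = 3.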

SMILES | accumulation in HEK293-hOATP2B1 vs HEK293 wild type [1] | inhibition to hOATP2B1 [2]
CC(C)=CCOc1c2occc2cc2ccc(=O)oc12 [IPT, imperatorin] | less than 2 fold | weak or no inhibition
CC(C)=CCOc1c2ccoc2cc2oc(=O)ccc12 [ISP, isoimperatorin] | less than 2 fold | weak or no inhibition
